ChEMBL document CHEMBL4814031, “In pursuit of a selective hepatocellular carcinoma therapeutic agent: Novel thalidomide derivatives with antiproliferative, antimigratory and STAT3 inhibitory properties” (Eur J Med Chem, 2021)
The source made the active and inactive calls. The rule behind the calls is not given here.

Legend:
[1] = Antiproliferative activity against mouse BMOL-NT cells assessed as cell growth by measuring doubling time at 10 uM measured every 4 hrs for 3 days by IncuCyte zoom live cell analysis (reference value: 18 to 19 hrs); assay type: cell-based; conditions: 72 h, time 3 day
[2] = Antiproliferative activity against mouse BMOL-T cells assessed as cell growth by measuring doubling time at 10 uM measured every 4 hrs for 3 days by IncuCyte zoom live cell analysis (reference value: 14.3 to 15 hrs); assay type: functional; conditions: time 3 day
[3] = Antimigratory activity against mouse BMOL-T cells assessed as inhibition of cell migration at 10 uM incubated for 16 hrs by scratch wound healing assay relative to control; assay type: functional
Outline: (§1)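 Wound healing in BMOL-T cells plated at 20,000/well in supplemented Williams' E medium and grown 24 h. Wounds made with a Woundmaker, then medium replaced with fresh medium holding compound or 0.1% DMSO vehicle. Live-cell imaging every 2 h over 24 h, read as average wound width (µm). n = 3, SEM.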

Transcription factor p65 [4] = target: T1, Transcription factor p65 (Mus musculus, UniProt Q04207); test: Inhibition of NFkB p65 phosphorylation in mouse BMOL-NT cells assessed as change in phosphorylated p65 level at 10 uM incubated for 6 hrs by immunofluorescent assay relative to control; assay type: cell-based; parameters: scale not given: the % may be the effect or the level left
T1 sequence (Q04207 whole entry): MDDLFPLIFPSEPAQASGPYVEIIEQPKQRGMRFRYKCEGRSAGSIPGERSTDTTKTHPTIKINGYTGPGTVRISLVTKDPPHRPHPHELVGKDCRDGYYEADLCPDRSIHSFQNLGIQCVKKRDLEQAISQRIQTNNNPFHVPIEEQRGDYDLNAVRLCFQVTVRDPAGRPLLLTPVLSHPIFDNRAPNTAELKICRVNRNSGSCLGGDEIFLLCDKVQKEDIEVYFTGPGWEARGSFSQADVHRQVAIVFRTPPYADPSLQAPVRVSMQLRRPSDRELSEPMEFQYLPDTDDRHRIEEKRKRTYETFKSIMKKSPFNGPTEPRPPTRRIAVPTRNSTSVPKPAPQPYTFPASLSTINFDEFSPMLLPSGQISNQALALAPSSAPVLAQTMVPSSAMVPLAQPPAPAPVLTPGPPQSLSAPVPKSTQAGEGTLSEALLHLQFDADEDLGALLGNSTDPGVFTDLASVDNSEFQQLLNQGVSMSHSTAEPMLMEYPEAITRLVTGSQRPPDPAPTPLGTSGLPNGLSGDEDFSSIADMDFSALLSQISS
Outline: (§2)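 BMOL cells in supplemented Williams' E medium were treated 6 h with compound or 0.1% DMSO vehicle. Fixed in 4% PFA, permeabilised with 0.1% Triton X-100, blocked, then incubated 18 h with anti-phospho-p65, -Akt or -STAT3, then secondary antibody 1 h and Hoechst. High-content imaging of per-cell intensity and nuclear:whole-cell ratio. Mean of two experiments, SD.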

[5] = target: Transcription factor p65 (Mus musculus) (UniProt Q04207); test: Inhibition of NFkB p65 phosphorylation in mouse BMOL-T cells assessed as change in phosphorylated p65 level at 10 uM incubated for 6 hrs by immunofluorescent assay relative to control; assay type: cell-based; parameters: scale not given: the % may be the effect or the level left; outline: as §2
Chain of Transcription factor p65 (Mus musculus) (Q04207 whole entry): as above

[6] = Inhibition of Akt phosphorylation in mouse BMOL-NT cells assessed as change in phosphorylated Akt level at 10 uM incubated for 6 hrs by immunofluorescent assay relative to control; assay type: cell-based; parameters: scale not given: the % may be the effect or the level left; outline: as §2
BMOL-T [7] = test: Inhibition of Akt phosphorylation in mouse BMOL-T cells assessed as change in phosphorylated Akt level at 10 uM incubated for 6 hrs by immunofluorescent assay relative to control; assay type: cell-based; parameters: scale not given: the % may be the effect or the level left; outline: as §2
[8] = target: T2, Signal transducer and activator of transcription 3 (Mus musculus, UniProt P42227); test: Inhibition of STAT3 phosphorylation in mouse BMOL-NT cells assessed as change in phosphorylated STAT3 level at 10 uM incubated for 6 hrs by immunofluorescence assay relative to control; assay type: cell-based; parameters: scale not given: the % may be the effect or the level left; outline: as §2
T2 sequence (P42227 whole entry): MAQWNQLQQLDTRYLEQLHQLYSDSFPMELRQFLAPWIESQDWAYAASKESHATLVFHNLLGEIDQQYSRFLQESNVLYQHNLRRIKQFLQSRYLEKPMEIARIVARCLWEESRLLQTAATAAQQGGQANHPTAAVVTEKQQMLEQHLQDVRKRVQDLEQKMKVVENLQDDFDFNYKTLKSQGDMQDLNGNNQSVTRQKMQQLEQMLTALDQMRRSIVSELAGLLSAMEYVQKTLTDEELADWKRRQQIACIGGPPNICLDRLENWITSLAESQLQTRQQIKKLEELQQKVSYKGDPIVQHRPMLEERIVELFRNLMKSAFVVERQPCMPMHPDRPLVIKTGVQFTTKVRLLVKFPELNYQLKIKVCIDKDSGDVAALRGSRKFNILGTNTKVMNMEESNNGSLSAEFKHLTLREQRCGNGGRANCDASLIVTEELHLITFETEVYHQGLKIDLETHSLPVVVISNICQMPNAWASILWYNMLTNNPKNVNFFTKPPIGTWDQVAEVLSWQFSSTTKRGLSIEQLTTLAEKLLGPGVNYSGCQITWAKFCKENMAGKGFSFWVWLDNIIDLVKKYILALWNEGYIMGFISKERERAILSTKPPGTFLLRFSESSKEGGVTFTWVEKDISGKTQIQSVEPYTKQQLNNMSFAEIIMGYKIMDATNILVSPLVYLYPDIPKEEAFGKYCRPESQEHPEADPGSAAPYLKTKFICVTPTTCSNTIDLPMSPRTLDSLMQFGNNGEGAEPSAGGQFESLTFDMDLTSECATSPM

[9] = target: Signal transducer and activator of transcription 3 (Mus musculus) (UniProt P42227); test: Inhibition of STAT3 phosphorylation in mouse BMOL-T cells assessed as change in phosphorylated STAT3 level at 10 uM incubated for 6 hrs by immunofluorescence assay relative to control; assay type: cell-based; parameters: scale not given: the % may be the effect or the level left; outline: as §2
Chain of Signal transducer and activator of transcription 3 (Mus musculus) (P42227 whole entry): as above

Transcription factor p65 [10] = target: T1, Transcription factor p65; test: Inhibition of NFkB p65 nuclear translocation in mouse BMOL-NT cells assessed as change in nuclear p65 level at 10 uM incubated for 6 hrs by immunofluorescent assay relative to control; assay type: subcellular, Nucleus; parameters: scale not given: the % may be the effect or the level left; outline: as §2
[11] = target: Transcription factor p65 (Mus musculus) (UniProt Q04207); test: Inhibition of NFkB p65 nuclear translocation in mouse BMOL-T cells assessed as change in nuclear p65 level at 10 uM incubated for 6 hrs by immunofluorescent assay relative to control; assay type: subcellular; parameters: scale not given: the % may be the effect or the level left; conditions: Nucleus; outline: as §2
[12] = Inhibition of Akt phosphorylation in mouse BMOL-NT cells assessed as change in nuclear phosphorylated Akt level at 10 uM incubated for 6 hrs by immunofluorescent assay relative to control; assay type: subcellular, Nucleus; parameters: scale not given: the % may be the effect or the level left; outline: as §2
BMOL-T [13] = test: Inhibition of Akt phosphorylation in mouse BMOL-T cells assessed as change in nuclear phosphorylated Akt level at 10 uM incubated for 6 hrs by immunofluorescent assay relative to control; assay type: subcellular; parameters: scale not given: the % may be the effect or the level left; conditions: Nucleus; outline: as §2
[14] = target: T2, Signal transducer and activator of transcription 3; test: Inhibition of STAT3 phosphorylation in mouse BMOL-NT cells assessed as change in nuclear phosphorylated STAT3 level at 10 uM incubated for 6 hrs by immunofluorescence assay relative to control; assay type: subcellular, Nucleus; parameters: scale not given: the % may be the effect or the level left; outline: as §2
[15] = target: Signal transducer and activator of transcription 3 (Mus musculus) (UniProt P42227); test: Inhibition of STAT3 phosphorylation in mouse BMOL-T cells assessed as change in nuclear phosphorylated STAT3 level at 10 uM incubated for 6 hrs by immunofluorescence assay relative to control; assay type: subcellular; parameters: scale not given: the % may be the effect or the level left; conditions: Nucleus; outline: as §2
BMOL-T [16] = test: Effect on STAT3 expression in mouse BMOL-T cells at 10 uM by AlphaLISA assay; assay type: functional, cell-based
Outline: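 AlphaLISA in BMOL-T cells treated at 10 µM with 0.1% DMSO vehicle as control. Read as normalised fluorescence for total STAT3, or as the ratio of total STAT3 to p-STAT3. n ≥ 3, SEM. Significance by ANOVA with Dunnett's test.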

BMOL-T [17] = test: (§3) Antiproliferative activity against mouse BMOL-T cells assessed as cell growth inhibition at 10 uM measured every 4 hrs for 3 days by IncuCyte zoom live cell analysis relative to control; assay type: functional; conditions: time 3.0 day
BMOL-T [18] = test: Antimigratory activity against mouse BMOL-T cells assessed as inhibition of cell migration at 10 uM incubated for 24 hrs by scratch wound healing assay; assay type: functional, cell-based; outline: as §1
[19] = as §3; assay type: functional; conditions: 72 h, time 3 day
[20] = Selectivity for antiproliferative activity against mouse BMOL-T cells over mouse BMOL-NT cells at 10 uM measured every 4 hrs for 3 days by IncuCyte zoom live cell analysis; conditions: time 3 day
[21] = (§4) Antiproliferative activity against mouse BMOL-T cells assessed as minimum concentration required for cell growth inhibition measured every 4 hrs for 3 days by IncuCyte zoom live cell analysis; assay type: functional; conditions: time 3 day
Outline: (§5)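 Dose series for BMOL-T proliferation: cells plated at 1000/well, compound added from 2× solutions (final 0.1% DMSO), imaged every 4 h for 3 days. Doubling time from the log-phase linear part of a log confluence vs time curve, expressed as % change over vehicle. n = 3, SEM.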

BMOL-T [22] = test: as §4; assay type: functional; conditions: time 3.0 day; outline: as §5
[23] = Antiproliferative activity against mouse BMOL-NT cells assessed as cell growth inhibition at >10 uM measured every 4 hrs for 3 days by IncuCyte zoom live cell analysis; assay type: cell-based; conditions: 72 h, time 3 day
[24] = Selectivity for antiproliferative activity against mouse BMOL-T cells over mouse BMOL-NT cells at 26 uM measured every 4 hrs for 3 days by IncuCyte zoom live cell analysis; conditions: time 3 day
[25] = Antiproliferative activity against mouse BMOL-NT cells assessed as cell growth inhibition at 10 uM measured every 4 hrs for 3 days by IncuCyte zoom live cell analysis relative to control; assay type: cell-based; conditions: time 3 day
[26] = Antiproliferative activity against mouse BMOL-T cells assessed as change in doubling time at 10 uM measured every 4 hrs for 3 days by IncuCyte zoom live cell analysis relative to control; assay type: functional; conditions: time 3 day
[27] = Antiproliferative activity against mouse BMOL-NT cells assessed as change in doubling time at 10 uM measured every 4 hrs for 3 days by IncuCyte zoom live cell analysis relative to control; assay type: cell-based; conditions: 72 h, time 3 day

Compound: Nc1cccc2c1CN(C1CCC(=O)NC1=O)C2=O (stereo not given) [LENALIDOMIDE]
- Time [1]: 18 h
- Time [2]: 15 h
- inhibition at 10 µM [3]: 20%
- Activity (Transcription factor p65 [4]): 13%
- Activity [5]: -5%
- Activity [6]: 0%
- Activity (BMOL-T [7]): -9%
- Activity [8]: 2%
- Activity [9]: -4%
- Activity (Transcription factor p65 [10]): -9%
- Activity [11]: 7%
- Activity [12]: -6%
- Activity (BMOL-T [13]): -16%
- Activity [14]: -3%
- Activity [15]: 3%
- Activity (BMOL-T [16]): inactive

Compound: CC(C)Oc1ccc(Nc2cccc3c2C(=O)N(C2CCC(=O)NC2=O)C3=O)cc1 (stereo not given)
- Activity (BMOL-T [17]): Active

Compound: CN(C)c1ccc(Nc2cccc3c2C(=O)N(C2CCC(=O)NC2=O)C3=O)cc1 (stereo not given)
- Activity (BMOL-T [17]): Active

Compound: CC(C)(C)c1ccc(Nc2cccc3c2C(=O)N(C2CCC(=O)NC2=O)C3=O)cc1 (stereo not given)
- Activity (BMOL-T [18]): Active
- inhibition at 10 µM [3]: 94%
- Activity (Transcription factor p65 [4]): -1%
- Activity [5]: -7%
- Activity [6]: 4%
- Activity (BMOL-T [7]): 4%
- Activity [8]: -4%
- Activity [9]: -7%
- inhibition at 10 µM [19]: 31%
- Selectivity ratio [20]: 23
- MAC [21]: 4 µM
- Activity (BMOL-T [22]): Dose-Dependent Effect
- Activity [23]: Toxic
- Selectivity ratio [24]: 3
- Activity (Transcription factor p65 [10]): -11%
- Activity [11]: -9%
- Activity [12]: -10%
- Activity (BMOL-T [13]): 4%
- Activity [14]: -13%
- Activity [15]: -10%
- Activity (BMOL-T [16]): inactive

Compound: CCc1ccc(Nc2cccc3c2C(=O)N(C2CCC(=O)NC2=O)C3=O)cc1 (stereo not given)
- inhibition at 72 h, 10 µM ([25]; BMOL-NT cells): ≤ 10%
- Activity (BMOL-T [17]): Active

Compound: CC(C)c1ccc(Oc2cccc3c2C(=O)N(C2CCC(=O)NC2=O)C3=O)cc1 (stereo not given)
- Time [1]: 17.5 h
- Time [2]: 15.4 h
- Activity [26]: 5%

Compound: O=C1CCC(N2C(=O)c3ccc(Nc4ccccc4)cc3C2=O)C(=O)N1 (stereo not given)
- Time [1]: 17.4 h
- Time [2]: 14.7 h
- Activity [26]: 4%

Compound: O=C1CCC(N2C(=O)c3cccc(Cc4ccccc4)c3C2=O)C(=O)N1 (stereo not given)
- Time [1]: 17.7 h
- Time [2]: 13.8 h
- Activity [27]: 2%

Compound: O=C1CCC(N2C(=O)c3cccc(Nc4ccccn4)c3C2=O)C(=O)N1 (stereo not given)
- Activity ([25]; bmol-nt, 72 h, 10 µM): Toxic

Compound: COc1ccc(Nc2cccc3c2C(=O)N(C2CCC(=O)NC2=O)C3=O)cc1 (stereo not given)
- Activity (BMOL-T [17]): Active

Compound: CC(C)c1ccc(Cc2cccc3c2C(=O)N(C2CCC(=O)NC2=O)C3=O)cc1 (stereo not given)
- Time [1]: 17.5 h
- Time [2]: 17 h
- Activity [26]: 17%

Compound: CC(C)c1ccc(Nc2ccc3c(c2)C(=O)N(C2CCC(=O)NC2=O)C3=O)cc1 (stereo not given)
- Time [1]: 17.2 h
- Time [2]: 14.1 h
- Activity [26]: 3%

Compound: Cc1ccccc1Nc1cccc2c1C(=O)N(C1CCC(=O)NC1=O)C2=O (stereo not given)
- Activity (BMOL-T [17]): inactive

Compound: O=C1CCC(N2C(=O)c3cccc(Sc4ccc(C(F)(F)F)cn4)c3C2=O)C(=O)N1 (stereo not given)
- Activity (BMOL-T [17]): inactive

Compound: CC(C)c1ccc(Sc2cccc3c2C(=O)N(C2CCC(=O)NC2=O)C3=O)cc1 (stereo not given)
- Time [1]: 17.2 h
- Time [2]: 16.2 h
- Activity [27]: 3%
- Activity [26]: 19%

Compound: O=C1CCC(N2C(=O)c3cccc(Oc4ccccc4)c3C2=O)C(=O)N1 (stereo not given)
- Time [1]: 16.9 h
- Time [2]: 14.3 h
- Activity [26]: 6%

Compound: CC(C)c1ccc(Nc2cccc3c2C(=O)N(C2CCC(=O)NC2=O)C3=O)cc1 (stereo not given)
- Time [1]: 17.3 h
- Time [2]: 16.3 h
- Activity [26]: 19%
